# Reference: article PMC9272583 (European Journal of Medicinal Chemistry, 2022)
# Like-named read-outs stand apart in the source and are kept apart here.
# What was measured:
# SARS-CoV-2 M^pro [1] = target: T1, SARS-CoV-2 M^pro (Severe acute respiratory syndrome coronavirus 2, UniProt P0DTD1); test: SARS-CoV-2 Mpro fluorogenic; format: biochemical; conditions: for time dependent inhibition: 12.5 μM; for competitive binding (Cheng-Prusoff plots): increasing substrate concentration; for inhibition at 50 µM: 0.25 h, read-out: SARS-CoV-2 M^pro % (50 μM)
# [2] = Parallel artificial membrane permeability assay; format: in vitro ADME; conditions: PAMPA
# SARS-CoV-2 M^pro [3] = target: T1, SARS-CoV-2 M^pro; test: Compound stability against SARS-CoV-2 Mpro; conditions: 8 h of incubation in assay buffer, HPLC
# DENV-2 protease = target: T2, DENV-2 protease (Dengue virus type 2, UniProt P29990); test: Compound stability against DENV-2 protease; conditions: 8 h of incubation in DENV assay buffer, HPLC
# T2 sequence (P29990 1476-1653 limits assumed): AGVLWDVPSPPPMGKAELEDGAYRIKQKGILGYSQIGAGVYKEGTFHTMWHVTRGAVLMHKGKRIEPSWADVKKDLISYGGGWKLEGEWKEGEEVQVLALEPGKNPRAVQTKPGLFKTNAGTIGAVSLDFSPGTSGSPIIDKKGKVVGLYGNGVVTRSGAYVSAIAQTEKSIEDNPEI
# SARS-CoV-2 M^pro [4] = target: T1, SARS-CoV-2 M^pro; test: SARS-CoV-2 Mpro Michaelis-Menten kinetics; format: biochemical; conditions: Michaelis-Menten plot
# SARS-CoV-2 M^pro [5] = target: T1, SARS-CoV-2 M^pro; test: Dilution experiment; format: biochemical; conditions: preincubated 100 μM for 2 h, diluted to 3 μM
# DENV serotype 2 protease = DENV serotype 2 protease (Dengue virus type 2, UniProt P29990); test: DENV2 reporter gene assay; format: cell-based; conditions: for inhibition at 12.5 µM: HeLa, 24 h, read-out: DENV2proHeLa % (12.5 μM)
# Summary of the method: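 Stable DENV2proHeLa cells (DMEM, 10% heat-inactivated FCS, antibiotics) were seeded at 2 x 10^4 per well, dosed at once and incubated 24 h at 37 °C. Cells were lysed 15 min at room temperature, then coelenterazine (2.75 μM in PBS) was injected and luciferase read for 5 s. Triplicates; % inhibition vs untreated control. EC50 from a 4-parameter fit after background subtraction (cell-free wells).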
# DENV2proHeLa cells = test: Cytotoxicity in DENV2proHeLa cells; format: cell-based
# Summary of the method: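 HeLa cells stably carrying the DENV2 protease reporter, kept in DMEM with 10% heat-inactivated FCS, penicillin and streptomycin. Cells were seeded at 2 x 10^4 per well and given compound dilutions straight away. Plates ran in parallel with the reporter assay for 24 h at 37 °C. Viability was read by CellTiter-Blue, with each concentration in triplicate.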
# DENV serotype 2 = conditions: DENV-2 titer reduction; cited from earlier work
# SARS-CoV-2 M^pro [6] = target: T1, SARS-CoV-2 M^pro; test: SARS-CoV-2 Mpro mass adduct measurement; format: binding; conditions: ESI-TOF, 100 μM compound
# Summary of the method: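 Test compound (100 μM) was incubated with active recombinant Mpro (3 μM; bacterially expressed, Ni-NTA then size-exclusion purified) in 50 mM Tris-HCl pH 7.4, 100 mM NaCl, 20% v/v ethylene glycol, 0.0016% Brij 58. Analysis was by LC-ESI-TOF MS on a C18 column: water/acetonitrile with 0.1% formic acid, 10→95% B over 4 min, 0.3 mL/min. Negative mode, Na-formate external calibration.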
# [7] = read-out: DENV2proHeLa EC50, reporter gene assay in HeLa cells
# Chain of DENV serotype 2 protease (P29990 1346-1475): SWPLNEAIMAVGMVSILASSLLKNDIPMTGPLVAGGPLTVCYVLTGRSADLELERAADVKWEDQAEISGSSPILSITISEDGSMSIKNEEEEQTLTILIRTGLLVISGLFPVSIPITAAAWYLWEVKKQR
# Chain of DENV serotype 2 protease (P29990 1476-2093): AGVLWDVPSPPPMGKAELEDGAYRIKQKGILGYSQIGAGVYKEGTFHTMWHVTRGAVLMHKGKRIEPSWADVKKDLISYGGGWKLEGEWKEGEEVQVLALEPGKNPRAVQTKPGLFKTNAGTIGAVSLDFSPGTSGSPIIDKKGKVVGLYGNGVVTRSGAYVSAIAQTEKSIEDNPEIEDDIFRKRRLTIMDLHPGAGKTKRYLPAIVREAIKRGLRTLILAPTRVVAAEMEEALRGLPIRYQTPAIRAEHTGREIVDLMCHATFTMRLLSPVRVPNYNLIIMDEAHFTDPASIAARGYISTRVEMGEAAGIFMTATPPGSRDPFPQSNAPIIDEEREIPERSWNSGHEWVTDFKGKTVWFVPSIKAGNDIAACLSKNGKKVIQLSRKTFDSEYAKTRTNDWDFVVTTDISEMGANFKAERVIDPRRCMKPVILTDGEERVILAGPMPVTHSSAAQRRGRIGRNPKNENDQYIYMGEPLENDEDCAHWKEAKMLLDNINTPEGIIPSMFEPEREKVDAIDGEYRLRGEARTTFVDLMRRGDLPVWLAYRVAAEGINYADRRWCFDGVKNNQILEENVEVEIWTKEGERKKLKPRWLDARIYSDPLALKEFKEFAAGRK
compound,measurement,setting,value
"N=C(N)Nc1ccc2c(c1)B(O)OC2 [Compound 4, 1-(1-Hydroxy-1,3-dihydrobenzo[c][1,2]oxaborol-6-yl)guanidine]",Hill slope of dose-response curve,SARS-CoV-2 M^pro [1],1.15 ± 0.07
same,passive membrane permeability (in words),[2],no permeability
"N=C(N)Nc1ccc(C(=O)Nc2ccc3c(c2)B(O)OC3)cc1 [Compound 8, 4-guanidino-N-(1-hydroxy-1,3-dihydrobenzo[c][1,2]oxaborol-6-yl)benzamide]",Hill slope of dose-response curve,SARS-CoV-2 M^pro [1],1.14 ± 0.07
same,time dependent inhibition,SARS-CoV-2 M^pro [1],no significant increase or decrease
same,competitive binding (Cheng-Prusoff plots),SARS-CoV-2 M^pro [1],do not show competitive binding
same,stability against SARS-CoV-2 M^pro,SARS-CoV-2 M^pro [3],no cleavage
"O=S(=O)(Nc1ccc2c(c1)B(O)OC2)c1ccc(Cl)cc1 [Compound 11, 4-Chloro-N-(1-hydroxy-1,3-dihydrobenzo[c][1,2]oxaborol-6-yl)benzenesulfonamide]",passive membrane permeability (in words),[2],passive permeability
"O=C(Nc1ccc2c(c1)B(O)OC2)c1ccc(Oc2ccccc2)cc1 [Compound 15, N-(1-Hydroxy-1,3-dihydrobenzo[c][1,2]oxaborol-6-yl)-4-phenoxybenzamide]",passive membrane permeability (in words),[2],passive permeability
same,stability against DENV-2 protease,DENV-2 protease,no decrease in the compound AUC
"O=C(Nc1ccc2c(c1)B(O)OC2)c1ccccc1OCc1ccccc1 [Compound 17, 2-(Benzyloxy)-N-(1-hydroxy-1,3-dihydrobenzo[c][1,2]oxaborol-6-yl)benzamide]",passive membrane permeability (in words),[2],passive permeability
"O=C(Nc1ccc2c(c1)B(O)OC2)c1cccc(OCc2ccccc2)c1 [Compound 18, 3-(Benzyloxy)-N-(1-hydroxy-1,3-dihydrobenzo[c][1,2]oxaborol-6-yl)benzamide]",Hill slope of dose-response curve,SARS-CoV-2 M^pro [1],1.39 ± 0.16
same,time dependent inhibition,SARS-CoV-2 M^pro [1],no significant increase or decrease
same,competitive binding (Cheng-Prusoff plots),SARS-CoV-2 M^pro [1],do not show competitive binding
same,passive membrane permeability (in words),[2],passive permeability
same,stability against SARS-CoV-2 M^pro,SARS-CoV-2 M^pro [3],no cleavage
same,stability against DENV-2 protease,DENV-2 protease,no decrease in the compound AUC
same,inhibition mode,SARS-CoV-2 M^pro [4],mixed inhibition mode
same,reversibility of binding,SARS-CoV-2 M^pro [5],reversible
"O=C(Nc1ccc2c(c1)B(O)OC2)c1ccc(OCc2ccc(Cl)cc2)cc1 [Compound 20, 4-((4-Chlorobenzyl)oxy)-N-(1-hydroxy-1,3-dihydrobenzo[c][1,2]oxaborol-6-yl)benzamide]",passive membrane permeability (in words),[2],passive permeability
same,stability against DENV-2 protease,DENV-2 protease,no decrease in the compound AUC
"O=C(Nc1cccc(C(=O)Nc2ccc3c(c2)B(O)OC3)c1)c1ccccc1 [Compound 23, 3-Benzamido-N-(1-hydroxy-1,3-dihydrobenzo[c][1,2]oxaborol-6-yl)benzamide]",stability against SARS-CoV-2 M^pro,SARS-CoV-2 M^pro [3],no cleavage
"O=C(Nc1cccc(B(O)O)c1)c1cccc(OCc2ccccc2)c1 [Compound 26, (3-(3-(Benzyloxy)benzamido)phenyl)boronic acid]",passive membrane permeability (in words),[2],passive permeability
"O=C(Nc1ccc2c(c1)B(O)OC2)c1cccc(OCc2ccccc2)n1 [Compound 28, 6-(Benzyloxy)-N-(1-hydroxy-1,3-dihydrobenzo[c][1,2]oxaborol-6-yl)picolinamide]",inhibition at 50 µM,SARS-CoV-2 M^pro [1],55.5 ± 7%
same,inhibition at 12.5 µM,DENV serotype 2 protease,85.2 ± 4.1%
same,EC50,DENV serotype 2 protease; [7],2500 ± 200 nM
"Cc1cccc(COc2cccc(C(=O)Nc3ccc4c(c3)B(O)OC4)c2)c1 [Compound 29, N-(1-Hydroxy-1,3-dihydrobenzo[c][1,2]oxaborol-6-yl)-3-((3-methylbenzyl)oxy)benzamide]",inhibition at 50 µM,SARS-CoV-2 M^pro [1],45.7 ± 6.3%
same,EC50,DENV serotype 2 protease,1100 ± 100 nM
same,inhibition at 12.5 µM,DENV serotype 2 protease,90 ± 0.9%
"COc1cccc(COc2cccc(C(=O)Nc3ccc4c(c3)B(O)OC4)c2)c1 [Compound 30, N-(1-Hydroxy-1,3-dihydrobenzo[c][1,2]oxaborol-6-yl)-3-((3-methoxybenzyl)oxy)benzamide]",inhibition at 50 µM,SARS-CoV-2 M^pro [1],43.4 ± 9.1%
same,EC50,DENV serotype 2 protease,2900 ± 300 nM
same,inhibition at 12.5 µM,DENV serotype 2 protease,80.4 ± 2%
"N#Cc1ccc(COc2cccc(C(=O)Nc3ccc4c(c3)B(O)OC4)c2)cc1 [Compound 31, 3-((4-Cyanobenzyl)oxy)-N-(1-hydroxy-1,3-dihydrobenzo[c][1,2]oxaborol-6-yl)benzamide]",inhibition at 50 µM,SARS-CoV-2 M^pro [1],31.7 ± 3.6%
same,EC50,DENV serotype 2 protease,4100 ± 200 nM
same,inhibition at 12.5 µM,DENV serotype 2 protease,82.2 ± 3.7%
same,passive membrane permeability (in words),[2],passive permeability
"O=C(Nc1ccc2c(c1)B(O)OC2)c1cccc(OCc2ccc(Cl)cc2)c1 [Compound 32, 3-((4-Chlorobenzyl)oxy)-N-(1-hydroxy-1,3-dihydrobenzo[c][1,2]oxaborol-6-yl)benzamide]",EC50,DENV serotype 2 protease,2400 ± 200 nM
same,inhibition at 12.5 µM,DENV serotype 2 protease,83.6 ± 1.7%
same,stability against DENV-2 protease,DENV-2 protease,no decrease in the compound AUC
"O=C(Nc1ccc2c(c1)B(O)OC2)c1cccc(OCc2c(Cl)cccc2Cl)c1 [Compound 33, 3-((2,6-Dichlorobenzyl)oxy)-N-(1-hydroxy-1,3-dihydrobenzo[c][1,2]oxaborol-6-yl)benzamide]",inhibition at 12.5 µM,DENV serotype 2 protease,85.6 ± 4.3%
same,EC50,DENV serotype 2 protease; [7],540 ± 50 nM
same,passive membrane permeability (in words),[2],passive permeability
"O=C(Nc1ccc2c(c1)B(O)OC2)c1cccc(OCC2CCCCC2)c1 [Compound 34, 3-(Cyclohexylmethoxy)-N-(1-hydroxy-1,3-dihydrobenzo[c][1,2]oxaborol-6-yl)benzamide]",EC50,DENV serotype 2 protease,3400 ± 500 nM
"CCCCCC(=O)NC(C(=O)NCc1ccc(NC(=N)N)cc1)c1ccc(OCc2ccccc2)cc1 (centres unmarked) [NK-189, reference compound]",DENV2proHeLa % (12.5 μM),"DENV serotype 2 protease; inhibitor 12.5 μM, reporter gene assay in HeLa cells",79.3 ± 9.7%
same,EC50,DENV serotype 2 protease; [7],600 ± 100 nM
same,CC50,DENV2proHeLa cells,> 50000 nM
same,antiviral activity of the reference substance,DENV serotype 2,0.89 µM
CC(C)(C)NC(=O)N[C@H](C(=O)N1C[C@H]2[C@@H]([C@H]1C(=O)NC(CC1CCC1)C(=O)C(N)=O)C2(C)C)C(C)(C)C (some centres unmarked) [boceprevir],mass adducts with SARS-CoV-2 M^pro,SARS-CoV-2 M^pro [6],adducts were found
